Each block holds one molecule with its values, some of them ahead of it. The source made the active and inactive calls. The calls are words filed in the database; no cut-off is given here.
Assays:
[1] = Antiproliferative activity against human HeLa cells measured after 48 hrs by MTT assay; format: functional, cell-based
[2] = Antiproliferative activity against human MCF7 cells measured after 48 hrs by MTT assay; format: functional, cell-based; details: MCF7, 48 h
[3] = Antiproliferative activity against human Bel7402 cells measured after 48 hrs by MTT assay; format: functional, cell-based; details: Bel-7402, 48 h
[4] = Inhibition of porcine brain tubulin polymerization measured every 60 secs for 90 mins by fluorescence assay; set-up: species or system Sus scrofa
Summary of the method: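 Porcine brain tubulin in a fluorescence kit. Reaction mix: 80.0 mM PIPES sesquisodium (pH 6.9), 2.0 mM MgCl2, 0.5 mM EGTA, 1 mM GTP, 10.2% glycerol. Compound added and mix pre-warmed 1 min at 37 °C, then tubulin added to start. Fluorescence (ex 340, em 410 nm) read every 60 s for 90 min. IC50 from area under curve, three independent experiments.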

[5] = Antiproliferative activity against human A549 cells measured after 48 hrs by MTT assay; format: functional, cell-based; details: A549, 48 h
[6] = Antiproliferative activity against human LoVo cells measured after 48 hrs by MTT assay; format: functional, cell-based
[7] = Antiproliferative activity against human PC3 cells measured after 48 hrs by MTT assay; format: functional, cell-based; details: PC-3, 48 h
[8] = Antiproliferative activity against human A2780 cells measured after 48 hrs by MTT assay; format: functional, cell-based; details: A2780, 48 h
A549 [9] = assay: Induction of apoptosis in human A549 cells assessed as late and early apoptotic cells at 50 nM measured after 48 hrs by Annexin-V-FITC/propidium iodide staining based flow cytometry (reference value: 0.63 %); format: functional
Summary of the method: (§1)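 A549 seeded at 3×10^5 cells/well and treated at 10, 20 or 50 nM for 24 or 48 h, then harvested. Annexin V-FITC in HEPES 10 mM/NaCl 140 mM/CaCl2 2.5 mM (pH 7.4) 15 min at room temperature, then PI 10 min. About 10,000 events by flow cytometry, quadrants scored as early or late apoptotic. Three repeats.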

[10] = Antiproliferative activity against HLF measured after 48 hrs by MTT assay; details: Homo sapiens
Summary of the method: (§2)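 Cells in log phase plated at 5×10^3 cells/well, grown 24 h at 37 °C, 5% CO2, then exposed to a range of compound concentrations for 48 h. MTT (5 mg/mL stock) added, formazan dissolved in DMSO, absorbance read at 570 nm. IC50 from nonlinear regression, at least three independent experiments. Quiescent HUVECs kept in endothelial medium with 0.5% fetal calf serum, no growth factor.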

A549 [11] = assay: Induction of apoptosis in human A549 cells assessed as late and early apoptotic cells at 10 nM measured after 24 hrs by Annexin-V-FITC/propidium iodide staining based flow cytometry (reference value: 0.63 %); format: functional; summary of the method: as §1
A549 [12] = assay: Induction of apoptosis in human A549 cells assessed as late and early apoptotic cells at 20 nM measured after 48 hrs by Annexin-V-FITC/propidium iodide staining based flow cytometry (reference value: 0.63 %); format: functional; summary of the method: as §1
[13] = Antiproliferative activity against human MCF10A cells measured after 48 hrs by MTT assay; format: cell-based; details: MCF-10A; summary of the method: as §2
[14] = Cytotoxicity against HUVEC assessed as change in cell morphology at 20 nM in presence of fetal calf serum and absence of growth factor measured after 48 hrs by phase contrast microscopy; format: toxicity, cell-based; details: human, 0.02 µM
Summary of the method: (§3)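 A549 cells and quiescent HUVECs (0.5% fetal calf serum, no growth factor) treated at 20 and 200 nM for 48 h. Morphology (rounding, shrinkage, blebbing, detachment) inspected by microscopy.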

[15] = Selectivity ratio of IC50 for human BJ cells to IC50 for human A549 cells; format: ADME, cell-based; details: BJ cells versus A549 cells, read-out: Ratio IC50
Summary of the method: (§4)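 Ratio = IC50 in the normal line (HUVEC quiescent in 0.5% fetal calf serum without growth factor, MCF-10A, BJ or HLF) divided by IC50 in A549.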

[16] = Antiproliferative activity against HUVEC in presence of fetal calf serum and absence of growth factor measured after 48 hrs by MTT assay; format: cell-based; details: Homo sapiens; summary of the method: as §2
A549 [17] = assay: Cytotoxicity against human A549 cells assessed as change in cell morphology at 20 to 200 nM measured after 48 hrs by phase contrast microscopy; format: functional, cell-based; summary of the method: as §3
[18] = Cell cycle arrest in human A549 cells assessed as reduction in G1 phase at 10 to 50 nM measured after 24 to 48 hrs by propidium iodide staining based flow cytometry; format: functional
Summary of the method: (§5)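 A549 seeded at 3×10^5 cells/well and treated 24 or 48 h. Trypsinized, fixed in 70% ethanol at 4 °C overnight, RNase A 37 °C 30 min, then PI 4 °C 30 min. DNA content of 10,000 events read by flow cytometry at 488 nm. Three repeats.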

[19] = Selectivity ratio of IC50 for human MCF10A cells to IC50 for human A549 cells; format: ADME, cell-based; details: MCF10A cells versus A549 cells, read-out: Ratio IC50; summary of the method: as §4
A549 [20] = assay: Induction of apoptosis in human A549 cells assessed as late and early apoptotic cells at 10 nM measured after 48 hrs by Annexin-V-FITC/propidium iodide staining based flow cytometry (reference value: 0.63 %); format: functional; summary of the method: as §1
[21] = Cell cycle arrest in human A549 cells assessed as accumulation at G2/M phase at 50 nM measured after 24 hrs by propidium iodide staining based flow cytometry relative to control; format: functional; summary of the method: as §5
[22] = Cell cycle arrest in human A549 cells assessed as accumulation at G2/M phase at 10 nM measured after 24 hrs by propidium iodide staining based flow cytometry relative to control; format: functional; summary of the method: as §5
A549 [23] = assay: Induction of apoptosis in human A549 cells assessed as late and early apoptotic cells at 50 nM measured after 24 hrs by Annexin-V-FITC/propidium iodide staining based flow cytometry (reference value: 0.63 %); format: functional; summary of the method: as §1
[24] = Selectivity ratio of IC50 for HLF to IC50 for human A549 cells; format: ADME, cell-based; details: HLF versus A549 cells, read-out: Ratio IC50; summary of the method: as §4
[25] = Cytotoxicity against HUVEC assessed as change in cell morphology at 200 nM in presence of fetal calf serum and absence of growth factor measured after 48 hrs by phase contrast microscopy; format: toxicity, cell-based; details: human, 0.2 µM; summary of the method: as §3
A549 [26] = assay: Induction of apoptosis in human A549 cells by Annexin-V-FITC/propidium iodide staining based flow cytometry; format: functional, cell-based; summary of the method: as §1
A549 [27] = assay: Disruption of cellular microtubule network in human A549 cells assessed as blockade of cell mitosis measured after 12 hrs by Hochest 33342 staining based laser confocal microscopy
[28] = Cell cycle arrest in human A549 cells assessed as accumulation at G2/M phase at 25 nM measured after 24 hrs by propidium iodide staining based flow cytometry relative to control; format: functional; summary of the method: as §5
[29] = Antiproliferative activity against human BJ cells measured after 48 hrs by MTT assay; format: cell-based; summary of the method: as §2
A549 [30] = assay: Disruption of cellular microtubule network in human A549 cells measured after 12 hrs by Hochest 33342 staining based laser confocal microscopy; format: cell-based
A549 [31] = assay: Induction of apoptosis in human A549 cells assessed as late and early apoptotic cells at 20 nM measured after 24 hrs by Annexin-V-FITC/propidium iodide staining based flow cytometry (reference value: 0.63 %); format: functional; summary of the method: as §1
[32] = Selectivity ratio of IC50 for HUVEC in presence of fetal calf serum and absence of growth factor to IC50 for human A549 cells; format: cell-based; details: HUVEC versus A549 cells, read-out: Ratio IC50; summary of the method: as §4

IC50 [4]: 580 nM
Structure (SMILES): COc1cc(C2=CCCCc3c2ccc2c3ccn2C)cc(OC)c1OC
IC50 [1]: 56 nM
IC50 [2]: 69 nM
IC50 [3]: 78 nM
IC50 [5]: 49 nM
IC50 [6]: 47 nM
IC50 [7]: 93 nM
IC50 [8]: 44 nM

Structure (SMILES): COc1cc(C2=CCCCc3c2ccc2c3CCN2)cc(OC)c1OC
IC50 [1]: 701 nM
IC50 [2]: 812 nM
IC50 [3]: 797 nM
IC50 [5]: 312 nM
IC50 [6]: 1120 nM
IC50 [7]: 741 nM
IC50 [8]: 597 nM

IC50 [4]: 410 nM
Structure (SMILES): COc1cc(C2=CCCCc3c2ccc2c3c(CO)cn2C)cc(OC)c1OC
IC50 [1]: 33 nM
IC50 [2]: 63 nM
IC50 [3]: 46 nM
IC50 [5]: 43 nM
IC50 [6]: 32 nM
IC50 [7]: 49 nM
IC50 [8]: 31 nM

Structure (SMILES): COC(=O)C(=O)c1cn(C)c2ccc3c(c12)CCCC=C3c1cc(OC)c(OC)c(OC)c1
IC50 [1]: > 10000 nM
IC50 [2]: > 10000 nM
IC50 [3]: > 10000 nM
IC50 [5]: > 10000 nM
IC50 [6]: > 10000 nM
IC50 [7]: > 10000 nM
IC50 [8]: > 10000 nM

IC50 [4]: 150 nM
Structure (SMILES): COc1cc(C2CCCCc3c2ccc2c3ccn2C)cc(OC)c1OC (stereo not given)
Activity (A549 [9]): 60.2%
IC50 [10]: 1670 nM
Activity (A549 [11]): 22.8%
Activity (A549 [12]): 58.4%
IC50 [1]: 56 nM
IC50 [2]: 51 nM
IC50 [3]: 39 nM
IC50 [13]: 672 nM
Activity [14]: Non-Toxic
selectivity ratio [15]: 55
IC50 [16]: 213 nM
Activity (A549 [17]): Active
Activity [18]: Active
selectivity ratio [19]: 30.5
Activity (A549 [20]): 41.4%
Activity [21]: 72.1%
Activity [22]: 41%
IC50 [5]: 22 nM
IC50 [6]: 49 nM
IC50 [7]: 47 nM
Activity (A549 [23]): 59.8%
selectivity ratio [24]: 76.1
Activity [25]: Toxic
IC50 [8]: 37 nM
Activity (A549 [26]): Dose-dependent effect
Activity (A549 [27]): Active
Activity [28]: 55.1%
IC50 [29]: 1210 nM
Activity (A549 [30]): Active
Activity (A549 [31]): 39.6%
selectivity ratio [32]: 9.68

Structure (SMILES): CCCn1ccc2c3c(ccc21)C(c1cc(OC)c(OC)c(OC)c1)=CCCC3
IC50 [1]: 600 nM
IC50 [2]: 780 nM
IC50 [3]: 480 nM
IC50 [5]: 520 nM
IC50 [6]: 690 nM
IC50 [7]: 690 nM
IC50 [8]: 240 nM

Structure (SMILES): COc1cc(C2=CCc3c2ccc2c3ccn2C)cc(OC)c1OC
IC50 [1]: 326 nM
IC50 [2]: 449 nM
IC50 [3]: 561 nM
IC50 [5]: 149 nM
IC50 [6]: 297 nM
IC50 [7]: 412 nM
IC50 [8]: 186 nM

Structure (SMILES): COc1cc(C2=CCCCc3c2ccc2[nH]cc(C=O)c32)cc(OC)c1OC
IC50 [1]: 860 nM
IC50 [2]: 2060 nM
IC50 [3]: 1260 nM
IC50 [5]: 470 nM
IC50 [6]: 1130 nM
IC50 [7]: 950 nM
IC50 [8]: 1020 nM

Structure (SMILES): COc1ccc(/C=C\c2cc(OC)c(OC)c(OC)c2)cc1O [COMBRETASTATIN A4]
IC50 [1]: 12 nM
IC50 [2]: 29 nM
IC50 [3]: 13 nM
IC50 [4]: 1120 nM
IC50 [5]: 10 nM
IC50 [6]: 17 nM
IC50 [7]: 26 nM

IC50 [4]: 1040 nM
Structure (SMILES): COc1cc(C2=CCCCc3c2ccc2c3CCN2C)cc(OC)c1OC
IC50 [1]: 45 nM
IC50 [2]: 58 nM
IC50 [3]: 61 nM
IC50 [5]: 56 nM
IC50 [6]: 79 nM
IC50 [7]: 77 nM
IC50 [8]: 69 nM

IC50 [4]: 470 nM
Structure (SMILES): COc1cc(C2=CCCCc3c2ccc2c3c(C=O)cn2C)cc(OC)c1OC
IC50 [1]: 41 nM
IC50 [2]: 59 nM
IC50 [3]: 49 nM
IC50 [5]: 29 nM
IC50 [6]: 52 nM
IC50 [7]: 31 nM
IC50 [8]: 33 nM

Structure (SMILES): CCn1ccc2c3c(ccc21)C(c1cc(OC)c(OC)c(OC)c1)=CCCC3
IC50 [1]: 61 nM
IC50 [2]: 79 nM
IC50 [3]: 66 nM
IC50 [5]: 56 nM
IC50 [6]: 39 nM
IC50 [7]: 85 nM
IC50 [8]: 32 nM

Structure (SMILES): COc1cc(C2=CCCCc3c2ccc2[nH]ccc32)cc(OC)c1OC
IC50 [1]: 790 nM
IC50 [2]: 1560 nM
IC50 [3]: 620 nM
IC50 [5]: 451 nM
IC50 [6]: 520 nM
IC50 [7]: 980 nM
IC50 [8]: 1010 nM

— ChEMBL document CHEMBL3877276, “Design, synthesis, and biological evaluation of cyclic-indole derivatives as anti-tumor agents via the inhibition of tubulin polymerization” (Eur J Med Chem, 2017)
